Activity calls are given as the source filed them. No cut-off for these calls is given here.
How the values were obtained:
Saccharomyces cerevisiae [1] = assay: Inhibition of Saccharomyces cerevisiae alpha-glucosidase at 1 mM using […] preincubated for 5 mins followed by substrate addition and measured after 15 mins relative to control; settings: in the assay text read “p-nitrophenyl alpha-D-glucopyranoside” for “p-nitrophenyl beta-D-glucopyranoside”
How it was run: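 Single-concentration screen at 1 mM against S. cerevisiae α-glucosidase. p-Nitrophenyl-α-D-glucopyranoside substrate was fixed at 1 mM, well above the Km determined in fixed-time runs, to saturate the enzyme. Inhibition is relative to the negative control, with significance by Student t-test (p < 0.05).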

[2] = Inhibition of Saccharomyces cerevisiae alpha-glucosidase using […] preincubated for 5 mins followed by substrate addition and measured after 15 mins; settings: in the assay text read “p-nitrophenyl alpha-D-glucopyranoside” for “p-nitrophenyl beta-D-glucopyranoside”
How it was run: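 S. cerevisiae α-glucosidase with p-nitrophenyl-α-D-glucopyranoside substrate fixed at 1 mM (above Km, saturating). Inhibitor was tested across a 10^-3–10^-9 M range. IC50 was obtained by nonlinear regression of the concentration–inhibition data.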

Saccharomyces cerevisiae [3] = assay: Potency index, ratio of acarbose IC50 to test compound IC50 for Saccharomyces cerevisiae alpha-glucosidase
Rattus norvegicus [4] = assay: In vivo inhibition of intestinal maltase-glucoamylase in Wistar rat assessed as reduction in postprandial hyperglycemia at 2.2 mg/kg, po pretreated for 30 mins followed by maltose challenge and measured after 30 to 120 mins by OMTT; assay type: functional, organism-based
How it was run: (§1)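 Male Wistar rats received the test agent per os at the dose in the line, then a 2 g/kg maltose load. Blood glucose was followed after the maltose challenge. n = 5 per group, reported as m ± SEM. Comparisons were by 1-way ANOVA against vehicle and the reference group.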

Alpha glucosidase = Alpha glucosidase (Homo sapiens, UniProt O43451+P10253+P14410+Q2M2H8); assay: Inhibition of alpha-glucosidase (unknown origin) using p-nitrophenyl beta-D-glucopyranoside as substrate measured after 20 mins; assay type: protein assay
Rattus norvegicus [5] = assay: In vivo inhibition of intestinal maltase-glucoamylase in Wistar rat assessed as reduction in postprandial hyperglycemia at 5 mg/kg, po pretreated for 30 mins followed by maltose challenge and measured after 30 to 120 mins by OMTT; assay type: functional, organism-based; how it was run: as §1

Row | SMILES | inhibition (Saccharomyces cerevisiae [1]) [%] | IC50 [2] [µM] | further results
1 | Clc1ccc(C2C=C(c3ccccc3)Oc3ccc4ccccc4c32)cc1 (configuration not stated) | 18.3 |  | 
2 | Clc1ccc(C2=CC(c3ccccc3)c3ccccc3O2)cc1 (configuration not stated) | 69 | 950 | 
3 | Cc1ccc(C2=CC(c3ccc(Cl)cc3)c3c(ccc4ccccc34)O2)cc1 (configuration not stated) | 47.6 | 898 | 
4 | COc1ccc(C2CCc3c(ccc4ccccc34)O2)cc1 (configuration not stated) | 19.7 |  | 
5 | COc1ccc(C2C=C(c3ccccc3)Oc3ccc4ccccc4c32)cc1OC (configuration not stated) | 43.7 | > 1000 | 
6 | C1=C(c2ccccc2)Oc2ccccc2C1c1ccccc1 (configuration not stated) | 60.8 | 62.3 | Ratio IC50 (Saccharomyces cerevisiae [3]): 9; inhibition (Rattus norvegicus [4]): Active
7 | Clc1ccc(C2=CC(c3ccc(Cl)cc3)c3c(ccc4ccccc34)O2)cc1 (configuration not stated) | 14.9 |  | 
8 | COc1ccc(C2C=C(c3ccc(O)cc3)Oc3ccc4ccccc4c32)cc1 (configuration not stated) | 36.1 |  | 
9 | C1=C(c2ccccc2)Oc2ccc3ccccc3c2C1 | 10.8 |  | 
10 | Oc1cc(O)c2c(c1)O[C@@H](c1ccc(O)c(O)c1)[C@H](O)C2 [(-)-CATECHIN] |  |  | IC50 (Alpha glucosidase): 53.8 µM
11 | C1=C(c2ccccc2)Oc2ccc3ccccc3c2C1c1ccccc1 (configuration not stated) | 39.6 |  | 
12 | CCc1ccc(C2=CCc3c(ccc4ccccc34)O2)cc1 | 91.7 | 649 | 
13 | C[C@H]1O[C@H](O[C@H]2[C@H](O)[C@@H](O)[C@@H](O[C@H]3[C@H](O)[C@@H](O)C(O)O[C@@H]3CO)O[C@@H]2CO)[C@H](O)[C@@H](O)[C@@H]1N[C@H]1C=C(CO)[C@@H](O)[C@H](O)[C@H]1O (some centres not stated) [ACARBOSE] | 55.8 | 544 | inhibition (Rattus norvegicus [5]): Active

From ChEMBL document CHEMBL4308855, “Synthesis, in vitro and in vivo evaluation of 2-aryl-4H-chromene and 3-aryl-1H-benzo[f]chromene derivatives as novel α-glucosidase inhibitors” (Bioorg Med Chem Lett, 2019)
